Results on eleven compounds are retold here after ChEMBL document CHEMBL1138136, “Aplysamine-1 and related analogs as histamine H3 receptor antagonists” (Bioorg Med Chem Lett, 2006).

Structures are written as SMILES. pKi: −log10 of the molar value.

The target of experiment [1] is T1, Histamine H3 receptor (Homo sapiens, UniProt Q9Y5N1). The experiment can be described thus: Displacement of N-[3H]methylhistamine from human histamine H3 receptor expressed in SK-N-MC cells. In kind it is cell-based.
T1 sequence (Q9Y5N1 whole entry): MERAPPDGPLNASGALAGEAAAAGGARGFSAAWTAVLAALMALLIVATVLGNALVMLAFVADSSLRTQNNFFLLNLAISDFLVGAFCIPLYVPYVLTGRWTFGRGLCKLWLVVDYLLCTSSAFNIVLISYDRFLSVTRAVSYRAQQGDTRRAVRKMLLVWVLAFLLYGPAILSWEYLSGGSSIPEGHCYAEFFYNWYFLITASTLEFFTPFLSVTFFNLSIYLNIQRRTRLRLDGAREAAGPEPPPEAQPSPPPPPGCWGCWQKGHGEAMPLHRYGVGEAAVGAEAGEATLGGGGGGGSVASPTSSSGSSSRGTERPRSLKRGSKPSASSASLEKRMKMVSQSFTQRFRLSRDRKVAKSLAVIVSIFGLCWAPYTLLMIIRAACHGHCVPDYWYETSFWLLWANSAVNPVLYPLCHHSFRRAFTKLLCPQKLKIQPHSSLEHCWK
For experiment [2], the target named is Histamine H3 receptor (Rattus norvegicus, UniProt Q9QYN8). Description: Displacement of N-[3H]methylhistamine from rat histamine H3 receptor in rat cortical hemispheres.
Histamine H3 receptor (Rattus norvegicus, UniProt Q9QYN8), sequence (Q9QYN8 whole entry): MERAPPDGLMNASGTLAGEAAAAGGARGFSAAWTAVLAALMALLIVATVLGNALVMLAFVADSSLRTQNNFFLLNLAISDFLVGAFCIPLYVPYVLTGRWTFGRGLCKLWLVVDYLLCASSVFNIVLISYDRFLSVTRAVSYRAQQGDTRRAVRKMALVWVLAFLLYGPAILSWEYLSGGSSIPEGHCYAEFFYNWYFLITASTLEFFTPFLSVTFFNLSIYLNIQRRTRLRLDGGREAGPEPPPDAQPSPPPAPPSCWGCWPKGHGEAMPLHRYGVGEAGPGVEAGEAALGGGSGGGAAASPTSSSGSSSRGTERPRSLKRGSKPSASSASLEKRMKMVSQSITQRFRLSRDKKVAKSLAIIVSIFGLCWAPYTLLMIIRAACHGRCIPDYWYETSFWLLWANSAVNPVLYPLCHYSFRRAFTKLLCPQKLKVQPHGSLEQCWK
The target in experiment [3] is T1, Histamine H3 receptor. Description: Activity against human histamine H3 receptor by histamine induced inhibition of forskolin stimulated cAMP accumulation in SK-N-MC cells. In kind it is functional, cell-based. The conditions noted are these: read-out: pA2 (converted). The method, boiled down: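 SK-N-MC cells overexpressing human H3 receptor; antagonist-induced rightward shifts of histamine dose–response curves for inhibition of forskolin-stimulated cAMP accumulation measured. pA2 obtained by Schild regression analysis.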
On the technique in general: cAMP levels reflect the balance of adenylyl cyclase and phosphodiesterase activity.

Broadly, the pKi is the negative decadic logarithm of the Ki, by convention in mol/L. Lower therefore signals a large Ki.

Turning to `CN(C)CCc1ccc(OCCN2CCCCC2)cc1`, the values for the pKi in experiment [1] and in experiment [2] were 7.85 and 7.30, respectively.
On to `CN(C)CCCOc1ccc(CN2CCCCC2)cc1`, for which, in experiment [3], the Kb is 0.00933 µM. The pKi in experiment [1] was 8.52; in experiment [2], 7.35.
The matching figures for `CN(C)CCCOc1ccc(CCN(C)C)cc1`: 0.017 µM, 8.22 and 7.05.
In the case of `CN(C)CCOc1ccc(CCN(C)C)cc1`, the pKi was 7.40 in experiment [1] and 6.46 in experiment [2].
Take `CN(C)CCCOc1c(Br)cc(CN(C)C)cc1Br`: the values for the pKi in experiment [1] and in experiment [2] were 7.44 and 6.50, respectively.
In experiment [2], `c1cc(OCCCN2CCCCC2)ccc1CN1CCCCC1` [JNJ-5207852] had a pKi of 9.00.
On to `CN(C)CCCOc1ccc(CN(C)C)cc1`, for which the pKi in experiment [1] is 7.74; in experiment [2], 6.59.
Compound `CCCCN(CCCC)CCCOc1ccc(-c2cn3c(C)cccc3n2)cc1` showed a pKi in experiment [1] of 5.40.
For `CN(C)CCc1ccc(OCCCN2CCCCC2)cc1`, the Kb in experiment [3] is 0.000501 µM. The pKi in experiment [1] was 9.30; in experiment [2] it was 8.30.
For `Brc1cc(CN2CCCCC2)cc(Br)c1OCCCN1CCCCC1`, in that order: 0.00724 µM, 8.10 and 7.24.
Consider `CN(C)CCCOc1c(Br)cc(CCN(C)C)cc1Br` [APLYSAMINE], for which, in experiment [2], the pKi was 6.60.
